Tests used:
[1] = system: Plasmodium falciparum; test: Antiplasmodial activity against erythrocyte form of chloroquine-sensitive Plasmodium falciparum D10 by parasite lactate dehydrogenase assay; format: functional, organism-based
How it was run: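 Asexual erythrocyte-stage cultures were maintained by a modified Trager–Jensen method. Samples were made as 20 mg/mL stocks in 100% DMSO and diluted in complete medium. The top test concentration was 100 µg/mL, with twofold serial dilution to 10 concentrations (lowest 0.2 µg/mL). Growth was read by parasite lactate dehydrogenase assay in triplicate on one occasion. IC50 came from full dose-response curves.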

[2] = system: CHO; test: Cytotoxicity against CHO cells by MTT assay; format: cell-based; details: Cricetulus griseus
How it was run: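 CHO cell growth and survival was read colorimetrically with MTT. Samples were diluted in complete medium on the day of testing as 10-fold serial dilutions to 6 concentrations (100 down to 0.001 µg/mL). Emetine served as reference. Tests were run in triplicate on one occasion. IC50 was obtained by non-linear dose-response curve fitting.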

[3] = Selectivity index, ratio of IC50 for CHO cells to IC50 for chloroquine-sensitive Plasmodium falciparum D10; format: toxicity, cell-based; details: hamster, read-out: Ratio IC50
How it was run: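 Computed as IC50 from the CHO MTT assay divided by IC50 from the D10 pLDH assay. Both IC50 values came from full dose-response curves, each run in triplicate on one occasion.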

[4] = system: Plasmodium falciparum; test: Resistance index, ratio of IC50 for chloroquine-resistant Plasmodium falciparum Dd2 to IC50 for chloroquine-sensitive Plasmodium falciparum D10; format: functional
[5] = system: Plasmodium falciparum; test: Antiplasmodial activity against erythrocyte form of chloroquine-resistant Plasmodium falciparum Dd2 by parasite lactate dehydrogenase assay; format: functional, organism-based
How it was run: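 Continuous culture of asexual erythrocyte stages (modified Trager–Jensen); growth read by parasite lactate dehydrogenase assay (modified Makler). Samples from 20 mg/mL DMSO stock, diluted in complete medium; full dose-response, twofold serial dilutions from 100 µg/mL to 0.2 µg/mL (10 concentrations); chloroquine reference. Triplicate on one occasion; IC50 from non-linear curve fitting.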

IC50 [1]	SMILES	IC50 [2]	selectivity ratio [3]	Ratio IC50 [4]	IC50 [5]
9.15 µM	CC(CCNCc1ccc(Cl)cc1)COc1c(I)cc(I)c2cccnc12 (configuration not stated)				
49.2 µM	CCN(CC)CCCCOc1cccc2cccnc12				
17.2 µM	CCN(CC)CCCCOc1ccc(Cl)c2cccnc12				
7.01 µM	Clc1ccc(CNCCCCOc2cccc3ncccc23)cc1	237 µM	34		
6.02 µM	CCN(CC)CCCCOc1ccc2ncccc2c1				
10.2 µM	CCN(CC)CCCCOc1cccc2ncccc12				
8.65 µM	CCN(CC)CCC(C)COc1c(Br)cc(Br)c2cccnc12 (configuration not stated)				
23.1 µM	CC(CCNCc1ccc(Cl)cc1)COc1cccc2ncccc12 (configuration not stated)				
100 µM	CCN(CC)CCC(C)COc1cccc2cccnc12 (configuration not stated)				
5.64 µM	CC(CCNCc1ccc(Cl)cc1)COc1cccc2cccnc12 (configuration not stated)				
13 µM	CCN(CC)CCC(C)COc1c(I)cc(Cl)c2cccnc12 (configuration not stated)				
13.9 µM	CCN(CC)CCC(C)COc1c(I)cc(I)c2cccnc12 (configuration not stated)				
9.02 µM	CCN(CC)CCCCOc1c(I)cc(Cl)c2cccnc12				
	CC[C@H]1CN2CCc3cc(OC)c(OC)cc3[C@@H]2C[C@@H]1C[C@H]1NCCc2cc(OC)c(OC)cc21 [EMETINE]	0.17 µM			
9.99 µM	Clc1ccc(CNCCCCOc2ccc(Cl)c3cccnc23)cc1				
8.08 µM	CCN(CC)CCC(C)COc1c(Cl)cc(Cl)c2cccnc12 (configuration not stated)				

SMILES	IC50 [1]	IC50 [2]	selectivity ratio [3]	Ratio IC50 [4]	IC50 [5]
CCN(CC)CCC(C)Cc1cc(Cl)c2cccnc2c1O (configuration not stated)	1.01 µM	4.8 µM	5	0.15	0.15 µM
Cc1ccc2c(Cl)cc(Cl)c(OCC(C)CCNCc3ccc(Cl)cc3)c2n1 (configuration not stated)	2.44 µM	4.11 µM	2	0.11	0.26 µM
CCN(CC)CCC(C)COc1c(Cl)cc(Cl)c2ccc(C)nc12 (configuration not stated)	3.95 µM	224 µM	57	0.17	0.68 µM
Clc1ccc(CNCCCCOc2ccc3ncccc3c2)cc1	7.29 µM	211 µM	29		> 1 µM
